High-throughput results from PubChem BioAssay.
PPC-1+TRAIL kill – kills PPC-1 cancer cells in the presence of TRAIL. PPC-1 cells + TRAIL, ATPLite viability luminescence. cell killing (% activity), % at 4 µM or 5 µM. 220,000 compounds, 0.41% hits. AID 1443;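 active = cell killing above 50% in the first pass at 4 µM, then a duplicate retest at 5 µM averaging 50% or more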;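 also: plate controls were cells with TRAIL plus DMSO for no effect and medium-only wells lacking cells for full effect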
C8 TRAIL sens – caspase-8 TRAIL sensitization; NB7+C8 cells + TRAIL, ATPlite viability luminescence; inhibition (viability loss, TRAIL sensitization), % at 10 µM; 360,000 compounds, 1% hits;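 active = compounds causing at least 50% loss of cell viability in the single-dose screen, relative to plate controls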
FLuc stim CS – firefly luciferase counter-screen for stimulation assays; P08659; ATPlite luciferase biochemical, luminescence, 10 min; 0 = ATP-free wells, 1 = DMSO control; activation factor at 10 µM; 200,000 tested, under 10 active; AID 1027;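 active = luciferase activation factor, scaled between plate controls, of at least 2 with compound at 10 µM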
Target sequence (P08659 whole entry, looked up): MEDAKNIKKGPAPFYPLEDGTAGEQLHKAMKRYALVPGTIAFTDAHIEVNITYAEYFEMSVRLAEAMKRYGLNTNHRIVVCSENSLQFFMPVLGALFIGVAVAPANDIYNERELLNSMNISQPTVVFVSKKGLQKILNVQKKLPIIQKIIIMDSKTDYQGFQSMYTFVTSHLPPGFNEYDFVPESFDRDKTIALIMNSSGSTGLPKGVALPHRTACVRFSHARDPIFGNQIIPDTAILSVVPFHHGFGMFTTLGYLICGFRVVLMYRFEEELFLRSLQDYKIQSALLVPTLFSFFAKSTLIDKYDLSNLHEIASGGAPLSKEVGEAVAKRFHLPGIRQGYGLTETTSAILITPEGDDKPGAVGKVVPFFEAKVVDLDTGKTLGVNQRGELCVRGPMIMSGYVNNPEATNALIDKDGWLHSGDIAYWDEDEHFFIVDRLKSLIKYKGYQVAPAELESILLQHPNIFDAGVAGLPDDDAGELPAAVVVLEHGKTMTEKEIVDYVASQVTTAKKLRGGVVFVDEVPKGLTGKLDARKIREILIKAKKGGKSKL
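Assay system: Luciferase/luciferin detection reagent, cell-free biochemical luciferase assay / Read-out: luciferase activation / Benchmarks: No-ATP low control, compound-free enzyme-plus-ATP high control / Medium: PBS buffer for ATP / Detection: luminescence measurement of luciferase light output / Schedule: 10 min at ambient temperature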
FLuc inh counter – inhibits firefly luciferase, flagging false hits in luciferase inhibition screens. 200,000 compounds, 1.5% hits. ATPLite firefly luciferase biochemical luminescence, 10 min. inhibition, % at 10 µM. P08659;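 active = inhibition above about 50% when tested at 10 µM, limit read from the data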
PPC-1 tox – kills PPC-1 cells; AID 1447; cytotoxicity, % at 5 µM; shares compounds with PPC-1+TRAIL kill; PPC-1 viability, ATPlite luminescence, overnight; 1,200 compounds, 50% hits;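 active = reconfirmed compounds whose average cytotoxicity reaches 50% or more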;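 also: 0% = DMSO-treated cells and 100% = wells holding medium but no cells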
An asterisk follows results filed as active. The list is not random: actives were taken first. Their share in the collection is about 1.5%.

Screening C[C@H](CO)N1C[C@H](C)[C@@H](CN(C)C(=O)c2ccc3c(c2)OCO3)Oc2cc(/C=C/c3ccccc3)ccc2S1(=O)=O returned C8 TRAIL sens 9.5.
COc1ccc(/C=C/c2cc(C(=O)O)c3ccccc3n2)cc1 was read as PPC-1+TRAIL kill 95.5*, C8 TRAIL sens 94.5* and PPC-1 tox 95.5*.
Screening COc1ccc(CNC(=O)c2c(C)oc3c2C(=O)c2ccccc2C3=O)cc1 returned PPC-1+TRAIL kill 58.7*, C8 TRAIL sens 93.9*, FLuc stim CS 1.1, FLuc inh counter -10.1 and PPC-1 tox 56.8*.
c1ccc(-c2cc(-c3ccccc3)on2)cc1 was read as PPC-1+TRAIL kill -3.2 and C8 TRAIL sens 22.4.
Screening COc1cccc(/C=C/C(=O)Nc2ccc3c(c2)OCCO3)c1OC returned PPC-1+TRAIL kill 70.5*, C8 TRAIL sens 80.5*, FLuc stim CS 0.1, FLuc inh counter 92.6* and PPC-1 tox 66.4*.
Screening CCOc1cccc2sc(Cl)nc12 returned PPC-1+TRAIL kill 5.4, C8 TRAIL sens -23.3, FLuc stim CS 1, FLuc inh counter -0.4 and PPC-1 tox 4.3.
Screening COc1ccc(-c2nc3ncccn3c2Nc2ccc3c(c2)OCCO3)cc1 returned PPC-1+TRAIL kill 14.6, C8 TRAIL sens -19.1, FLuc stim CS 1, FLuc inh counter -0.1 and PPC-1 tox 10.4.
Screening CCN(CCO)c1ccc(N=Nc2cc(C)[nH]n2)cc1 returned PPC-1+TRAIL kill 77.4*, C8 TRAIL sens 85.9* and PPC-1 tox 78.2*.
CCOc1ccc(NS(=O)(=O)c2ccc(C(=O)N(C)CC(=O)Nc3ccccc3Br)cc2)cc1 was read as C8 TRAIL sens -2.1.
`COc1ccc(-n2c(C)cc(SC)c(C(C)=O)c2=S)cc1` gave PPC-1+TRAIL kill 13.7, C8 TRAIL sens -4.7, FLuc stim CS 1, FLuc inh counter 3.5 and PPC-1 tox -6.9.
`CC(C)CC1NC(=O)N(CC(=O)Nc2ccc(OC(F)F)cc2)C1=O` (stereo unspecified) gave C8 TRAIL sens -5.9.
Screening Cc1ccc([C@H]2C[C@@H](O)[C@H](n3cc(-c4ccc(F)cc4)nn3)CN2C(=O)C2CCCCC2)cc1 returned C8 TRAIL sens 17.7.
`CC(=O)NC(CC(=O)N(Cc1ccccc1)c1cccc(C)c1)c1ccccc1` (stereo unspecified) gave C8 TRAIL sens -7.4.
For Cc1ccccc1NC(=O)Cc1cn(C)c2ccccc12 the results were PPC-1+TRAIL kill 4.0, C8 TRAIL sens 5.7, FLuc stim CS 1, FLuc inh counter -0.5 and PPC-1 tox -8.6.
For O=C1C(=C2SCCCS2)CC/C1=C\c1ccc(F)cc1 the results were PPC-1+TRAIL kill 90.2*, C8 TRAIL sens 84.2*, FLuc stim CS 0.1, FLuc inh counter 93.1* and PPC-1 tox 89.5*.
COc1ccc(S(=O)(=O)N2CCOCC2)cc1NC(=O)c1cccs1 was read as C8 TRAIL sens 7.4.
Cc1ccc(C)c(OCC(=O)Nc2ccc(C(=O)O)cc2NC(=O)COc2cc(C)ccc2C)c1 was read as C8 TRAIL sens 4.6.
`COc1cc([N+](=O)[O-])ccc1N/C=C/C(=O)c1cccs1` gave PPC-1+TRAIL kill 89.1*, C8 TRAIL sens 88.9*, FLuc stim CS 0.1, FLuc inh counter 93.4* and PPC-1 tox 90.5*.
Screening Oc1csc(Cc2nc(-c3ccccc3F)cs2)n1 returned PPC-1+TRAIL kill 30.9, C8 TRAIL sens -0.4, FLuc stim CS 1 and FLuc inh counter 0.9.
COc1ccccc1CNS(=O)(=O)c1cc(CN2C(=O)c3cccnc3C2=O)ccc1OC was read as C8 TRAIL sens -15.3.
`O=C(Nc1ccc(OCC(F)(F)C(F)F)c(C(F)(F)F)c1)c1ccccc1` gave C8 TRAIL sens 34.5.
`CC(=O)Nc1ccc(C2C(=O)c3ccccc3C2=O)cc1` gave PPC-1+TRAIL kill 53.2*, C8 TRAIL sens 61.6* and PPC-1 tox 54.3*.
For Cn1nc(-c2ccccn2)nc2c(=O)n(C)c(=O)nc1-2 the results were PPC-1+TRAIL kill 30.5, C8 TRAIL sens 96.0* and PPC-1 tox 36.0.
COC(=O)CSc1nc2cc(OC)ccc2cc1C#N was read as PPC-1+TRAIL kill 69.5*, C8 TRAIL sens 70.7*, FLuc stim CS 0.9, FLuc inh counter 5.6 and PPC-1 tox 63.1*.
Screening O=c1oc(C2(O)CCCCC2)cc2ccc(/C=C/c3ccc(F)cc3)cc12 returned C8 TRAIL sens 28.3.
O=C(CN1CCc2cc3c(cc2C1)OCCCO3)Nc1cccc(Br)c1 was read as C8 TRAIL sens 0.6.
O=C1NC(c2ccc3ccccc3c2)Nc2ccccc21 (stereo unspecified) was read as C8 TRAIL sens 29.2.
Screening Cc1cc(=O)[nH]c(N=N/C(=N/Nc2ccccc2C)c2ccccc2)n1 returned PPC-1+TRAIL kill 42.5, C8 TRAIL sens 2.2, FLuc stim CS 0.9, FLuc inh counter 9.9 and PPC-1 tox 35.5.
For CCOC(=O)CSc1nc(-c2ccncc2)ccc1C#N the results were PPC-1+TRAIL kill 48.3, C8 TRAIL sens 50.7*, FLuc stim CS 1, FLuc inh counter 0.6 and PPC-1 tox 45.7.
For CS(=O)(=O)n1c2ccccc2c(=O)n1-c1ccccc1CCl the results were C8 TRAIL sens -0.2.
For O=C(NCC1COc2ccccc2O1)c1cccc(S(=O)(=O)N2CCN(c3ccccc3)CC2)c1 (stereo unspecified) the results were C8 TRAIL sens 2.6.
Screening COc1cc(-c2[nH]nc3c2C(c2ccoc2)C(C#N)=C(N)O3)cc(OC)c1OC (stereo unspecified) returned PPC-1+TRAIL kill 12.9, C8 TRAIL sens 7.1, FLuc stim CS 1, FLuc inh counter -4.5 and PPC-1 tox 19.8.
Screening O=C(Nc1nc2ccccc2[nH]1)c1cc(F)cc(F)c1 returned C8 TRAIL sens 41.0.
Screening Cc1ccc(S(=O)(=O)N2CCN(C(C)C(=O)NCC(C)c3ccccc3)CC2)cc1 (stereo unspecified) returned C8 TRAIL sens -2.9.
`CCCNC(=O)C1(C)CCCN(C(=O)COc2ccc(C(C)(C)C)cc2)C1` (stereo unspecified) gave C8 TRAIL sens -9.9.
CC(=O)Nc1ccc(SCC(=O)c2cc(C)n(Cc3cccs3)c2C)cc1 was read as PPC-1+TRAIL kill 38.7, C8 TRAIL sens 39.4, FLuc stim CS 1, FLuc inh counter 1.2 and PPC-1 tox 39.1.
For Cc1cccc(C)c1C(O)c1ncc(-c2cccc3ccccc23)[nH]1 (stereo unspecified) the results were C8 TRAIL sens 13.7.
O=C(Nc1ccccc1Cl)c1ccc(Cl)cc1Cl was read as PPC-1+TRAIL kill 26.5, C8 TRAIL sens 0.0, FLuc stim CS 0.9 and FLuc inh counter 7.2.
